Measurements collected from several papers.

CNCCN(C)c1cc(C#N)cc(CCc2cc(C)cc(N)n2)c1 — Vd (male BALB/c mouse, brain; intravenous, 2 mg/kg): 44 L/kg
COc1cc(OC)c2nccc(N3CCc4c(cc(Cn5ccnc5)cc4-c4cn(C)nc4C(F)(F)F)C3=O)c2c1 — Vd (male CD-1 mouse, plasma; intravenous, 3 mg/kg): 2 L/kg
CC(C)(C)c1ccc(O)c(CN(Cc2cc(C(C)(C)C)ccc2O)C2CCC(NC(N)=O)CC2)c1 (stereo not drawn) — Vd (male C57BL/6 mouse, plasma; intraperitoneal, 5 mg/kg, single dose): 2.4 L
COc1ccc2nccc(N3CCc4c(cc(Cn5ccnc5)cc4-c4cn(C)nc4C(F)(F)F)C3=O)c2c1 — Vd (male CD-1 mouse, plasma; intravenous, 3 mg/kg): 1 L/kg
COc1cc(C2Oc3cc([C@H]4Oc5cc(O)cc(O)c5C(=O)[C@@H]4O)ccc3OC2CO)ccc1O (stereo partly drawn) — Vd (male CD-1 mouse, plasma; intravenous, 2 mg/kg): 2.51 L/kg
COc1nc(-c2cc(C)c(N[C@@H](C)c3ccc(F)cc3)nn2)ccc1-n1cnc(C)c1 — Vd (male CD-1 mouse, plasma; intravenous, 1 mg/kg, single dose): 1.02 L/kg
CC[C@H](C)[C@@H]1NC(=O)[C@@](C)(NC(=O)[C@H](CCCNC(=N)N)NC(=O)[C@H](CC(C)C)NC(=O)[C@@H](NC(=O)[C@H](CCC(N)=O)NC(=O)[C@H](CC(C)C)NC(C)=O)[C@@H](C)O)CCCC=CCCC[C@@](C)(C(=O)N[C@@H](CC(C)C)C(=O)N[C@@H](Cc2ccc3ccccc3c2)C(N)=O)NC(=O)[C@H](CCCNC(=N)N)NC(=O)[C@H](CCC(N)=O)NC1=O — Vd (male BALB/c mouse, plasma; intravenous, 5 mg/kg): 0.0692 L/kg
CCNc1nc2c(c(N3CC(=O)Nc4cc(OC)ccc43)n1)CCC2 — Vd (female C57BL/6 mouse, plasma; intravenous, 4 mg/kg, single dose): 4.7 L/kg
C=CC(=O)N1CC2CC(n3nc(-c4ccc(C(=O)Nc5ccccn5)cc4)c4c(N)ncnc43)CC2C1 (stereo not drawn) — Vd (male BALB/c mouse, plasma; intravenous, 1 mg/kg): 0.67 L/kg
COc1cc(C(=O)N2CCC(N3CCN(C)CC3)CC2)ccc1Nc1ncc2c(n1)N(C)c1ccccc1C(=O)N2C — Vd (mouse, plasma; intravenous, 1 mg/kg): 1.71 L/kg
COc1nc(-c2cc(C)c(N[C@@H](C)c3cc(F)cc(F)c3)nn2)ccc1-n1cnc(C)c1 — Vd (male CD-1 mouse, plasma; intravenous, 1 mg/kg, single dose): 2.1 L/kg
CNC(=O)c1cc(OC)cc2c(N3CCc4c(cc(Cn5ccnc5)cc4-c4cn(C)nc4C(F)(F)F)C3=O)ccnc12 — Vd (male CD-1 mouse, plasma; intravenous, 3 mg/kg): 0.4 L/kg
